This is a sample that favours compounds with a hit; in the whole collection about 4.7% have one here.
AHR act = AHR activators, primary screen, cell-based, luminescence, luciferase reporter, human; Aryl hydrocarbon receptor (Homo sapiens), P35869; AHR-responsive luciferase reporter cells; activation, % at 5 µM; 2.5% of 320,000 active; AID 2796, 2010; in the data active = activation above about 47%;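 note: 0% = vehicle wells and 100% = reference agonist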
Target sequence (P35869 whole entry, looked up): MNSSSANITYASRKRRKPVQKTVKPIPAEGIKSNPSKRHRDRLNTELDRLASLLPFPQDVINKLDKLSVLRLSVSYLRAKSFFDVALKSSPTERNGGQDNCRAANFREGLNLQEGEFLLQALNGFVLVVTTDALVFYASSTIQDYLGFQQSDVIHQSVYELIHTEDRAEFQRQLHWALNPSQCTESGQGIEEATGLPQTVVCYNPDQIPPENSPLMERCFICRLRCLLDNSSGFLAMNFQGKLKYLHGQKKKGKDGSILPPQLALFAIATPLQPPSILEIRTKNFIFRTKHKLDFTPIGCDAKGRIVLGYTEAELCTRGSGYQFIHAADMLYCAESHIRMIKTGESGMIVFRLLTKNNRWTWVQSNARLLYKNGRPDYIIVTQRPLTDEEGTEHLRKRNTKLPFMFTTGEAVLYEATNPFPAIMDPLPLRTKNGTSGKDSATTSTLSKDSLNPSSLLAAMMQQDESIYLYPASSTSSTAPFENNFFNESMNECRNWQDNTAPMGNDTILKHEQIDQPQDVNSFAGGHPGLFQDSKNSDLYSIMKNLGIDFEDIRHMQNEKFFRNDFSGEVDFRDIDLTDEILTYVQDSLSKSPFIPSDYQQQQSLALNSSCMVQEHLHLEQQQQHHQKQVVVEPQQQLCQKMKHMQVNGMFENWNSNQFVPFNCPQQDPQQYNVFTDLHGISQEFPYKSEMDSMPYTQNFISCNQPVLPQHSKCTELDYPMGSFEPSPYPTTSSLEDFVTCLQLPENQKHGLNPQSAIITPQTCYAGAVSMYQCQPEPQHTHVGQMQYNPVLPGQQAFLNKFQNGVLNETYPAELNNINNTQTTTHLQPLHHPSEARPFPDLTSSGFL
MC4R antag cAMP = MC4R antagonists of cAMP signaling, primary screen, cell-based, TR-FRET, antagonist arm of biased-ligand search; inhibition, % at 6.5 µM; MC4R-expressing cells, MTII-stimulated cAMP, LANCE TR-FRET; AID 540295, 2011; 0.48% of 360,000 active;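 active = inhibition above its plate's cutoff, the mean of tested wells on that plate plus 3 SD, cut at about 29% in these data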;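 note: 0% = Melanotan II alone and 100% = Melanotan II plus saturating MCL0020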
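System: U2OS-MC4R stable cell line; Technique: Eu-cAMP/anti-cAMP TR-FRET, emission 671 nm; Repeats: single well per compound; Also added: Melanotan II; Dosing: one concentration, 6.5 µM nominal; Schedule: 30-min compound, 1-h challenge, 1-h detection, room temperature.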
HTR2A ag = mouse Htr2a agonists via beta-arrestin recruitment, primary screen, cell-based, luminescence; CHO-K1 mHTR2A beta-arrestin complementation; percent of 30 µM serotonin response; activation, % at 7.6 µM; 0.66% of 360,000 active; AID 624169, 2012;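 active = activation above a run cutoff, the mean activation of all tested compounds plus 3 SD, cut at about 14% in these data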;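 note: 0% = plate median of compound wells and 100% = 30 µM serotonin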
FXN GAA850 act = FXN promoter activators, primary screen, cell-based, luciferase luminescence, HEK293 lucGAA850. HEK293 lucGAA850 FXN promoter luciferase reporter, 24 h; percent of 10 µM SAHA response. activation, % at 6 µM. 0.56% of 360,000 active;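 active = activation above the average of all compounds screened plus 3 SD, cutoff fixed separately per campaign, cut at about 7.5% in these data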;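 note: 0% = DMSO wells and 100% = 10 µM SAHA wells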
MC4R barr agon = MC4R agonists recruiting beta-arrestin, primary screen, cell-based, luminescence, agonist arm of biased-ligand search | activation, % at 8.9 µM | Melanocortin receptor 4 (Homo sapiens), P32245 | U2OS MC4R beta-arrestin complementation; percent of melanotan II response, DMSO zero | 0.98% of 360,000 active;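 active = activation above a per-plate cutoff, the mean activation of sample wells on that plate plus 3 SD, cut at about 8% in these data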
MC4R barr ag = MC4R beta-arrestin agonists, retest, confirmation, cell-based, luminescence, U2OS. activation, % at 8.9 µM. U2OS MC4R beta-arrestin recruitment; scaled DMSO 0%, Melanotan II 100%. 31% of 2,400 active. shares compounds with MC4R barr agon;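 active = mean activation across replicates above the hit cutoff set in the earlier primary screen, cut at about 8% in these data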
MOR DOR agonist = agonists of MOR-DOR heterodimerization, counter-screen for MC4R biased agonist project, cell-based, luminescence; shares compounds with MC4R barr agon; U2OS PathHunter beta-arrestin, beta-gal luminescence; percent of deltorphin B response, DMSO zero; activation, % at 9.2 µM; 5.8% of 2,400 active; AID 602194, 2012;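 active = mean activation across replicates exceeds the hit threshold derived in the earlier primary screen, cut at about 18% in these data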;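 note: 100% = deltorphin B at 0.9 µM final and 0% = DMSO alone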
* hit, by the source's call; nt = not tested or not shown.

SMILES | AHR act | MC4R antag cAMP | HTR2A ag | FXN GAA850 act | MC4R barr agon | MC4R barr ag | MOR DOR agonist
O=C(CSc1nc2ccccc2o1)Nc1ccc(N2CCOCC2)cc1 | 19 | 2 | 0 | -1 | -1 | nt | nt
Cc1ccc(NC(=O)c2nc[nH]c2C(=O)Nc2ccccc2F)cc1 | nt | 0 | 2 | 3 | 16* | -1 | 2
Cc1cccc(CCNC(=O)c2nnc(Cc3ccc(Cl)cc3)o2)c1 | 3 | 15 | 5 | 0 | 1 | nt | nt
Cc1ccccc1C(=O)N1CCC(C(=O)NN2C(=O)NC3(CCCCC3)C2=O)CC1 | 0 | 4 | 12 | 0 | 0 | nt | nt
COc1ccc(N(CC(=O)NC2CC3CCC2C3)S(=O)(=O)c2ccc(C)cc2)cc1Cl (stereo not given) | nt | 5 | -1 | -2 | -1 | nt | nt
NS(=O)(=O)c1ccc(N2N=C(c3ccccc3)CC2c2ccccc2)cc1 (stereo not given) | 7 | 6 | -3 | 5 | 0 | nt | nt
COC(=O)c1sccc1N/N=C/c1cccc(OC)c1O | 24 | 2 | -1 | 0 | 14* | 0 | 6
COc1ccc2nc(Cl)c(/C=N/Nc3ccccn3)cc2c1 | 8 | 2 | 2 | 4 | 39* | 1 | 5
COC(=O)c1cc(=O)nc(NNC(C)=O)s1 | nt | nt | 3 | nt | nt | nt | nt
O=C(Nc1ccccc1-c1ccccc1)c1cc(C(F)(F)F)cc(C(F)(F)F)c1 | -3 | 13 | 1 | -4 | 17* | -1 | 4
COc1ccc(C(=O)Nc2nc3cc(OC)c(OC)cc3c(=O)[nH]2)cc1 | 2 | -3 | 1 | 0 | 0 | nt | nt
Cc1c(-c2ccccc2)nc(N)c(C#N)c1-c1ccco1 | 3 | -2 | -6 | 2 | 12* | 2 | 4
COc1ccc(Br)cc1S(=O)(=O)N1CCN=C1c1ccccc1 | nt | 16 | 4 | -1 | 0 | nt | nt
CCC(C)(C)c1ccc(OCCCC[n+]2ccccc2)c(C(C)(C)CC)c1 | -3 | 13 | -3 | -2 | 12* | 12* | 6
CCCc1c(C(=O)N/N=C/c2cccc3ccccc23)nnn1-c1nonc1N | 16 | 12 | -6 | -1 | 17* | 1 | 3
COc1ccc(-c2cc(-c3ccccc3)nc3ncnn23)cc1 | 8 | 13 | 9 | -1 | -1 | nt | nt
COc1cc(C(=O)Nc2nnc(-c3sccc3C)s2)cc(OC)c1OC | 23 | 8 | 1 | 0 | 12* | 23* | 8
O=c1c2ccccc2nc(SCc2nc3ccccc3s2)n1Cc1ccco1 | -1 | 21 | 5 | -1 | 11* | -2 | 5
CN1CCN(C2=CC3=CC(=C(C#N)C#N)CCC3CC2)CC1 (stereo not given) | nt | -24 | 3 | -1 | 15* | 14* | 7
COc1cc2nc(C3CCC3)nc(N3CCN(c4ccccc4OC)CC3)c2cc1OC | 12 | 13 | 3 | -4 | 3 | nt | nt
Cc1ccnc(NC(=O)/C=C/c2ccccc2Cl)c1 | 16 | 2 | -3 | 2 | 0 | nt | nt
CC(C)NC(=S)N/N=C/C1=CCC2CC1C2(C)C (stereo not given) | -2 | -2 | -3 | 1 | -1 | nt | nt
CCSc1ccc(-c2cc(NC=O)c3ncc(-c4cccc(C(=O)N(C)C)c4)n3c2)cc1 | nt | -8 | 2 | 2 | 10* | 9.1* | 2
CC(C)n1c(=O)nc(-c2ccccc2)c2cc3c(cc21)OCO3 | nt | -2 | -3 | 2 | -1 | nt | nt
CC(=O)Nc1ccc(SC[C@H](Cc2ccccc2)N2CC[C@@H](C(C)(C)C)CCC2=O)cc1 | 8 | 3 | 2 | 1 | 1 | nt | nt
SMILES | AHR act | MC4R antag cAMP | HTR2A ag | FXN GAA850 act | MC4R barr agon | MC4R barr ag | MOR DOR agonist
CCCCCCCCCCCCCCCCn1cc[n+](C)c1 | -4 | 16 | -6 | -7 | 15* | 30* | 8
CCCCCc1ccc(OCCCC[n+]2ccccc2)c(CCCCC)c1 | 0 | 16 | -10 | -6 | 10* | 8.3* | 2
O=C(N/N=C/c1ccc(OCc2ccccc2)cc1)c1cccs1 | 1 | 1 | -3 | 3 | 13* | 20* | 8
Cc1ccc(NC(=O)C(=O)NCCOc2ccccc2Cl)cc1 | 11 | 1 | -1 | 2 | 12* | 9.8* | 4
O=C1c2ccccc2C2N1CCCN2C(=O)c1sc2ccccc2c1Cl (stereo not given) | nt | 5 | 12 | 4 | -1 | nt | nt
CCc1ccc(OCCNc2cc(N3CCNC(C)C3)ccc2[N+](=O)[O-])cc1 (stereo not given) | 3 | -3 | -16 | -1 | 11* | 23* | 17
CC1(C(=O)NS(=O)(=O)Cc2ccccc2C(F)(F)F)CCN1C(=O)Cc1ccccc1 (stereo not given) | nt | 5 | 4 | 0 | -1 | nt | nt
Cc1cccc(-c2nc(CS(=O)CC(=O)N3CC(C)CC(C)C3)c(C)o2)c1 (stereo not given) | 3 | 0 | 3 | 1 | -1 | nt | nt
O=C1CC(=O)C(n2cncn2)C(c2cccc(Cl)c2)C1 (stereo not given) | -4 | -9 | -1 | 0 | -1 | nt | nt
Cc1ccc(-c2csc(NC(=O)CSc3nnc4c(n3)[nH]c3ccccc34)n2)cc1 | 9 | -5 | 2 | 0 | 16* | 3 | 7
Cc1cc(C)nc(SCC(=O)Nc2ncc(Cc3cccc(Cl)c3)s2)n1 | 1 | 2 | -2 | 0 | 16* | 8 | 3
O=C(CCCn1c(SCC(=O)c2ccc(F)cc2)nc2ccccc2c1=O)NCc1ccccc1 | -10 | 12 | -8 | 0 | 24* | 2 | 13
Cc1cc(C)n2nc(SCC(=O)N3CCC(C(=O)O)CC3)nc2n1 | -2 | 6 | 1 | -1 | 1 | nt | nt
CCSc1ccc(-c2cc(NC=O)c3ncc(-c4cccc(C(=O)NCCN(C)C)c4)n3c2)cc1 | nt | 2 | -10 | -2 | 11* | 13* | 11
